The campaign covered roughly 310,000 compounds. About 2,800 (0.9%) were called active.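 The calls were made as follows: active = B-score of the integrated calcium signal more than 4 SD below the library mean, with starting fluorescence not abnormally high; inactive = the rest.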 The sample as a whole holds a higher share of actives than the screen did.
Test: enhancers of RGS4 function in calcium signaling – cell-based, HEK293 M3R inducible RGS4, calcium flux, primary screen (AID 463111);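 as to B-score: negative B-score means reduced calcium response which marks RGS4 activation or potentiation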
Details: HEK293 M3R/inducible RGS4, carbachol calcium flux Fluo4, at 10 µM; stronger effect = lower value
In short: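 System: HEK293 FlpIn-TREx cells, stable M3R, doxycycline-inducible RGS4. Timing: overnight RGS4 induction, 30 min dye load 37 °C, 20 min compound RT. Also added: carbachol, ECmax concentration. Measured by: Fluo4 fluorescence kinetic imaging of calcium. Evaluation: integrated calcium ratio converted to B score.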

SMILES	B-score
O=C(O)CCn1cc(C=C2C(=O)NC(=S)NC2=O)c(-c2cccc(Br)c2)n1	inactive
CC(c1ccccc1)(c1ccccc1)c1ccncc1	inactive
COc1ccc(-c2nn(CCC#N)cc2C(=O)O)cc1	inactive
COc1ccc(C(=O)C2CCCN(Cc3ccc(C)s3)C2)cc1OC (stereo not given)	inactive
O=C(Nc1cccc(OC(=O)N2CCCCC2)c1)N1CCOCC1	inactive
C=CC12CN(C)[C@@H]3C4CO[C@H](C[C@H]41)[C@]1(C(=O)Nc4ccccc41)[C@@H]32 (stereo not given in full)	-8.82 (active)
CCCCn1c(=O)c(C(=O)Nc2ccccc2Cl)c(O)c2ccccc21	inactive
CCOC(=O)C1(Cc2ccc(Cl)cc2)CCN(C(C)CCn2cccn2)CC1 (stereo not given)	inactive
CC(C)Oc1cccc(C(=O)C2CCCN(C3CCOCC3)C2)c1 (stereo not given)	-7.9 (active)
CCC(C)n1c(O)c(/C=N/Nc2nc3c(c(=O)n(C)c(=O)n3C)n2C)c(=O)[nH]c1=S (stereo not given)	inactive
COc1cccc(CN2CCCC(C(=O)c3ccccc3SC)C2)c1O (stereo not given)	inactive
CCOc1ccc(C2SCC(=O)Nc3c2c(C)nn3C2CCOC(C)(C)C2)cc1 (stereo not given)	inactive
CCN(CC)P(=O)(Oc1cccc(C)c1)N(CC)CC	inactive
Cc1ccsc1C(=O)C1CCCN(Cc2ccc(O)cc2)C1 (stereo not given)	inactive
O=C1CC(=O)N(Cc2ccccc2)C(=O)N1CCCCCCN1C(=O)CC(=O)N(Cc2ccccc2)C1=O	inactive
CCCCCn1c(=O)c(C(=O)NCc2ccccc2)c(O)c2ccccc21	inactive
Cc1ccc(CN2CCCC(C(=O)c3ccc4c(c3)OCO4)C2)cc1C (stereo not given)	-7.27 (active)
CCCCCn1c(=O)c(C(=O)Nc2c(C)n(C)n(-c3ccccc3)c2=O)c(O)c2ccccc21	-7.47 (active)
Cc1cccc(OP(=O)(Oc2cccc(C)c2)OC(c2ccccc2)C(F)(F)F)c1 (stereo not given)	-7.67 (active)
OC(Cn1c2ccccc2c2ccccc21)C[n+]1ccccc1 (stereo not given)	inactive
CCNc1nc2[nH]c(=O)c3c(c2s1)OC(N)=C(C#N)C3c1cccs1 (stereo not given)	inactive
Cc1cccc(-n2c(O)c(/C=N/N3CCOCC3)c(=O)[nH]c2=S)c1	inactive
O=C(Cc1ccc(Cl)cc1)NCCN1CCN(C(=O)Cc2ccc(Cl)cc2)CC1	inactive
COc1cc(-n2c(=S)[nH]c3ccc(C)cc3c2=O)c(Cl)cc1Cl	inactive
CN1CCN(/N=C/c2c[nH]c3ccccc23)CC1	inactive
